Runt-SMMHC FRET: inhibitors of human RUNX1 Runt domain binding to CBFb-SMMHC. Cerulean-Runt/Venus-CBFb-SMMHC FRET ratio 530/480, 1 h. 220,000 compounds, 0.74% hits. inhibition, % at 20 µM. Q01196+Q13951. AID 1434;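 active means mean inhibition across duplicate retests at 20 µM reaching about 50%, limit read from the data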;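 further: 0% = DMSO wells and 100% = wells with excess untagged CBFb-SMMHC; inhibitors lower the FRET ratio by blocking Runt binding to CBFb-SMMHC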
Vif imaging: HIV Vif inhibition | 340,000 compounds, 0.35% hits | inhibition, % at 7.49 µM | HEK293T cells, Vif self-association by quenched fluorescence, imaging, 24 h; in the data active means inhibition above about 50%, passing the limit was not always enough; inconclusive means no clear call, values can overlap the other calls; inactive means below about 31%
RanGTP-Imp inh: disruptors of Ran-importin-beta complex formation – biochemical, FRET, CFP-Ran, YFP-importin-beta, homogeneous, primary screen; 300,000 compounds, 1.1% hits; AID 2216; inhibition, % (concentration not given with the values); cell-free CFP-Ran/YFP-importin-beta FRET ratio;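 active means more than half of the replicate wells show a fall in the fluorescence ratio signal beyond about 16%, limit read from the data, passing the limit was not always enough; inconclusive means exactly half of the replicate wells pass the set limit; inactive means fewer than half of replicates pass the limit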;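 further: 0% = DMSO wells and 100% = Ran loaded with GDP instead of GTP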
Rce1 inh: yeast Ras-converting enzyme inhibition | 290,000 compounds, 0.27% hits | AID 2563 | calls only | yeast membranes, quenched prenylated peptide cleavage fluorescence;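 active means fall in fluorescence gain of 50% or more versus controls, with final raw signal at or below 3038400; inconclusive means same 50% fall but final raw signal above 3038400; inactive means fall in fluorescence gain under 50%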;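 further: plate controls were neutral control wells for no effect and wells lacking membranes for full effect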
Target sequence (Q03530 whole entry, looked up): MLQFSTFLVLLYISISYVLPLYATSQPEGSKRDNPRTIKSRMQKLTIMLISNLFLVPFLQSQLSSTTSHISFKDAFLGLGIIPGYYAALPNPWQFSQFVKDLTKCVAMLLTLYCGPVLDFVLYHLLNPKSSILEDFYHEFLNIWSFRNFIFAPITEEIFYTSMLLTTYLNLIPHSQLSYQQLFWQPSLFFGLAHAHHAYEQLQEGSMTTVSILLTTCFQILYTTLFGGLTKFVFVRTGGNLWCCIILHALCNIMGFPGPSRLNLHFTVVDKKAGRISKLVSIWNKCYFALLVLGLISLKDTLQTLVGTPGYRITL
Runt-CBFb FRET: blocks binding of human RUNX1 Runt domain to CBFb | Q01196+Q13951 | 220,000 compounds, 0.46% hits | Cerulean-Runt/Venus-CBFb FRET ratio 530/480, 1 h | inhibition, % at 20 µM;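 active means inhibition over about 50% at 20 µM in the single-dose screen, limit read from the data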;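 further: 0% = DMSO wells and 100% = excess unlabeled CBFb competitor control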
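test system = Cerulean-tagged RUNX1 Runt domain (FRET donor) fusion protein | reagent = Venus-CBFb binding partner, 100 nM | incubation = protein complex preformed 1 h, compound exposure 1 h, room temperature, dark | detection = FRET fluorescence | read-out basis = loss of energy transfer signal | controls = 5 µM unlabeled CBFb as full-inhibition high control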
Numbers without * were called inactive; i = inactive; ? = inconclusive; nt = no result shown; + = active, no number. Compounds with a hit are over-represented: about 1.7% of the library has one in this group of screens.

SMILES	Runt-SMMHC FRET	Vif imaging	RanGTP-Imp inh	Rce1 inh	Runt-CBFb FRET
Cc1c(NC(=O)c2ccc(Cl)c([N+](=O)[O-])c2)cccc1-n1cnnn1	nt	56*	nt	nt	nt
Fc1cccc(-c2cc3nc4c(c(N5CCC6(CC5)OCCO6)n3n2)CCCC4)c1	-1	-8	2	i	-3
O=C(CSc1nc2ccccc2c(=O)[nH]1)c1ccccc1	1	-3	2	i	-2
O=C(CCCCCn1c(=S)[nH]c2ccc(N3CCOCC3)cc2c1=O)NCc1ccccc1Cl	-29	+	-2	i	-2
CCN1C(=NCc2ccco2)N[C@@H](c2cccc(F)c2)C(C(=O)OC)=C1C	nt	-2	3	i	nt
O=C(CCN1CCOCC1)NNC(=S)NC(=O)c1ccccc1	5	69*	1	i	9
CCOC(=O)C1CCCN(Cc2c(C(=O)N3CCOCC3)nc3ccccn23)C1 (stereo unspecified)	0	-1	-3	i	1
O=C(C[C@@H]1C/C=C\C[C@H](Cc2ccc(F)cc2)C(=O)OC[C@H]2CCCN2C1=O)NCCO	nt	-1	nt	nt	nt
CC1CCC(NC(=O)N(CCCl)N=O)CC1 (stereo unspecified)	nt	59*	4	i	nt
N=c1c(C(=O)NCc2ccccc2)cc2c(=O)n3ccccc3nc2n1Cc1ccco1	nt	-6	78*	i	20
COc1ccc(NC(=O)Nc2c(C)n(C)n(-c3ccccc3)c2=O)cc1	2	nt	0	i	0
Cc1ccc(C)c(C(=O)COC(=O)c2ccc(C)c(S(=O)(=O)N3CCOCC3)c2)c1	nt	59*	nt	nt	nt
CCCN(CC(=O)Nc1ccccc1C)C(=O)C1CCN(S(=O)(=O)c2ccc(C)c(C)c2)CC1	nt	-5	nt	nt	nt
O=C(NCCO)c1ccc2[nH]c3c(c2c1)CCCC3	1	-5	18*	i	1
O=C(NC(C(=O)N/N=C/c1ccccc1)c1n[nH]c(=O)c2ccccc12)c1ccccc1 (stereo unspecified)	1	-11	-5	i	0
COc1cc(OC)cc(-c2c(-c3cccs3)c3cc(-c4ccc(C(N)=O)cc4)ccc3n2C)c1	nt	112*	nt	nt	nt
COc1ccc(-c2ccc3c(N)c(C(=O)c4ccc(OC)c(OC)c4)sc3n2)cc1	-60	148*	-3	i	0
COc1ccc(N=Cc2c(O)n(-c3ccc(OC)cc3)c(=O)c3ccccc23)cc1	90*	3	5	i	3
CCCCCc1ccc(OCCC[n+]2ccccc2)c(CCCCC)c1	-8	-20	5	i	4
Cc1cccc(NC(=O)CC2C(=O)NCCN2C(=O)Nc2ccc(Cl)cc2)c1 (stereo unspecified)	nt	8	5	i	nt
Cc1ccc2nc(Cl)c(C3CC(c4cccs4)=NN3C(=O)CCCC(=O)O)cc2c1 (stereo unspecified)	4	-8	-1	+	-4
CCn1cc(C(=O)O)c(=O)c2cc(F)c(N3CCN(C)CC3)cc21	2	0	2	i	1
CC(/C=C/C(=O)c1ccc(C)cc1)=C\c1ccccc1	3	-9	-3	i	9
COC(=O)/C(=C/c1ccco1)NC(=O)c1ccco1	-2	-6	4	i	-3
CCC(=O)Nc1c(S(=O)(=O)c2ccc(C)cc2)c2nc3ccccc3nc2n1C(C)c1ccccc1 (stereo unspecified)	75*	-9	4	i	37
SMILES	Runt-SMMHC FRET	Vif imaging	RanGTP-Imp inh	Rce1 inh	Runt-CBFb FRET
CC(CC(=O)Nc1nnc(C(C)(C)C)s1)c1ccccc1 (stereo unspecified)	nt	4	2	i	nt
CCO[C@@H]1OC(C(N)=O)=C[C@H](c2ccc(C(F)(F)F)cc2)[C@H]1CCCO	1	9	24*	i	-2
S=c1[nH]nc(-c2ccccc2)o1	1	0	1	+	4
COc1ccc(NC(=O)C2(C)CCN2C2Cc3ccccc3C2)cc1OC (stereo unspecified)	nt	0	nt	nt	nt
Cc1ccc2nc(SCC(=O)NC3CCCCC3)nc(=O)n2c1	nt	5	-1	i	nt
CC1=CC2=NC(=O)CC(C)(C(=O)N(CC(=O)NC3CCCC3)c3ccccc3F)N2C=C1 (stereo unspecified)	nt	32	4	?	nt
CN(C)c1ccc(C(=O)c2ccc(N(C)C)c3ccccc23)cc1	-1	78*	0	i	-1
Cc1cc(NC(=O)C(C)Oc2ccc(Cl)cc2Cl)no1 (stereo unspecified)	nt	-59	38*	nt	nt
O=C(Cc1ccc(-c2ccccc2)cc1)NCc1ccccc1	-5	54*	-3	i	-3
CC(=O)c1cccc(S(=O)(=O)N2CCn3cccc3C2C)c1 (stereo unspecified)	nt	8	nt	nt	nt
C[C@@H]1CN=C2N(CCNC(=O)CCC3CCCCC3)[C@H](Cc3ccc(O)cc3)CN21	5	-5	-2	i	3
Cc1ccc2c(c1)sc[n+]2Cc1ccccc1	68	1	0	+	40
Cc1ccc2nc3c(cc(C(=O)NCc4cccnc4)c(=N)n3C(C)C)c(=O)n2c1	39	nt	nt	nt	13
CCOC(=O)c1cc2ccc(OC(=O)c3ccco3)cc2oc1=O	62*	17	182*	i	18
CN1CCc2nc(SCCOc3ccccc3)c(C#N)cc2C1	-2	?	5	i	1
CCN(CC)c1ccc(/C=C(/C#N)C(=O)NC(C)C)o1	-2	i	-2	i	-5
COC(C/C=C/[C@H](O)[C@H](C)OCc1ccccc1)OC	nt	-3	?	+	nt
C[C@H]1CN([C@@H](C)CO)S(=O)(=O)c2ccc(Br)cc2O[C@@H]1CN(C)C(=O)Cc1cccnc1	nt	1	nt	nt	nt
CC(C)C(c1nnnn1CC1CCCO1)N1CCN(C2CCCC2)CC1 (stereo unspecified)	2	57*	-1	i	-2
O=C(Nn1c(O)c(C=C2N=c3ccccc3=N2)sc1=S)c1ccc(Cl)cc1	-6	41	33*	i	8
Cc1cnc(NC(=O)c2cc(-c3ccccc3)nn2-c2ccccc2)s1	nt	0	nt	nt	nt
CCOC(=O)c1[nH]c2ccc(OC)cc2c1NC(=O)CN1CCC2(CC1)OCCO2	1	nt	3	+	3
Cn1c(/C(C#N)=C/c2ccc(O)cc2)nc2ccccc21	-3	2	28*	i	13
Nc1n[nH]c2cc(=O)n(-c3ccc(Cl)cc3)nc12	54*	-3	77*	i	18
COc1ccc(/C=C2\OC(=O)c3c(OC)cccc32)cc1OC	-16	-37	39*	i	5
Nc1ccc(S(=O)(=O)N2CCCC2)cc1Cl	2	-2	3	i	1
CCNC(=O)/C(C#N)=C/c1c(N2CCCCCC2)nc2ccccn2c1=O	nt	0	1	i	nt
COc1ccc(S(=O)(=O)N2CCCC(C(=O)NCc3cccnc3)C2)cc1OC (stereo unspecified)	nt	13	-3	i	nt
Cc1cc(C(N)=O)c2cc(Br)ccc2n1	2	nt	27*	i	0

Source: PubChem BioAssay (several laboratories)
